In paper PMC5091660 (Journal of medicinal chemistry, 2016):
“Also recorded” adds a separate entry of the source. One block for each molecule: values may come before it.

Legend:
recombinant human S1P2 = recombinant human S1P2 (Homo sapiens, UniProt O95136); assay: competitive [^32P]S1P binding assay, S1P2
recombinant human S1P3 = recombinant human S1P3 (Homo sapiens, UniProt Q99500); assay: competitive [^32P]S1P binding assay, S1P3
S1P1 [1] = target: T1, S1P1 (Homo sapiens, UniProt P21453); assay: competitive [^32P]S1P binding assay, S1P1; conditions: for decrease in S1P1 binding affinity relative to 28c: head group change of 28c; for IC50: S1P1 IC50, competition with [^32P]S1P, cell membranes expressing recombinant human S1P1
S1P1 [2] = target: T1, S1P1; assay: in vitro functional assay; assay type: cell-based
In short: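 S1P1-TANGO-U2OS cells at 312,500 cells/mL in unsupplemented Freestyle Expression Medium were grown 48 h at 37 °C, 5% CO2. Test compound in DMSO was added (controls 0.5% DMSO final), then incubated 5 h at 37 °C. LiveBLAzer FRET substrate mix with 10 mM probenecid was added for 2 h at r.t. in the dark. Read-out: excitation 405 nm, emission 460 and 535 nm.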

[3] = system: liver of LPS-treated mice; assay: [^15O]water microPET study of liver blood flow in LPS-treated and sham mice; assay type: in vivo, C57BL/6 mice; conditions: 10 min scan after bolus injection via tail vein
In short: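 Adult male C57BL/6 mice (18–23 g) were pretreated ~24 h earlier with saline or LPS and kept under 2–3% isoflurane via nose cone on an Inveon PET/CT. After a transmission scan and CT, they received a bolus of [15O]water (30–55 MBq) by tail vein, followed by a 10 min dynamic scan, ~30 min before the 18F scan. Liver activity was expressed as SUV.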

[4] = system: liver of LPS-treated mice; assay: acute biodistribution in LPS-treated and sham mice; assay type: in vivo, C57BL/6 mice; conditions: n = 4 per group
In short: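 About 24 h after sham or LPS treatment, mice received the 18F-labelled test compound (~20 μCi, 0.74 MBq, in 10% ethanol/saline) by tail vein. A separate set received [99mTc]mebrofenin (~4 μCi, 148 KBq) under 2–3% isoflurane/oxygen. Mice were euthanized at 30 or 60 min (n = 4 per group per tracer). Tissues were weighed and gamma-counted against a dilution of the injectate.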

Sequence of recombinant human S1P2 (O95136 whole entry): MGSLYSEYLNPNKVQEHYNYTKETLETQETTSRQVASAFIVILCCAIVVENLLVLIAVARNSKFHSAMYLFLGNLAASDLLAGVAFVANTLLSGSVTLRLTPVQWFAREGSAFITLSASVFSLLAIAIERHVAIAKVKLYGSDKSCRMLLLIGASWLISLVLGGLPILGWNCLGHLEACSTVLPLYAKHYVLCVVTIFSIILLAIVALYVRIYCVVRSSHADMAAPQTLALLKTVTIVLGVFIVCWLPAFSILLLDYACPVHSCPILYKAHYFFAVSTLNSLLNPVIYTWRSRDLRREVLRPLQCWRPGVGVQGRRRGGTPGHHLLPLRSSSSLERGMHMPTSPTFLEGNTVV
T1 sequence (P21453 whole entry): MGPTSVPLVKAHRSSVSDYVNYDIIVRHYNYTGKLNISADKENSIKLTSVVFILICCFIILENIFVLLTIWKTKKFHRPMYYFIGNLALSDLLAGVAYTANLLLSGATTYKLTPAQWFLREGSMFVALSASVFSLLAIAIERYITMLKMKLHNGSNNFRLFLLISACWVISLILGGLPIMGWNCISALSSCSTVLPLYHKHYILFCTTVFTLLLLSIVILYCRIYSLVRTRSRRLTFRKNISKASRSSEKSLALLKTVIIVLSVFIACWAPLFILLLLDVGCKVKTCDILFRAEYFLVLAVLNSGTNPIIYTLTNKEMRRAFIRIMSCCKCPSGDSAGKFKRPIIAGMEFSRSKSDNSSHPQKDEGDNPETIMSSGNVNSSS
Sequence of recombinant human S1P3 (Q99500 whole entry): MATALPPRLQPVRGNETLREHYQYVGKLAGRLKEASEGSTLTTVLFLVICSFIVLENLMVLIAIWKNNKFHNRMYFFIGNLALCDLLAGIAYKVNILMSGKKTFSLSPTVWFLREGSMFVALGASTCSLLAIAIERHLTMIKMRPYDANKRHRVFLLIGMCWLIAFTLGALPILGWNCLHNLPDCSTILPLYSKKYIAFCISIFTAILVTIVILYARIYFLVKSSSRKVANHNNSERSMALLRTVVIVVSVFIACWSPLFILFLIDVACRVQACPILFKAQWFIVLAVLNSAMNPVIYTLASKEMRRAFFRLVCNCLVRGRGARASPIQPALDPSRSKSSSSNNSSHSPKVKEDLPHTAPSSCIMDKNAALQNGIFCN

IC50 (recombinant human S1P2): > 1000 nM
IC50 (recombinant human S1P3): > 1000 nM
decrease in S1P1 binding affinity relative to 28c (S1P1 [1]): 20 fold
Molecule: O=C(O)C1CCN(Cc2ccc(-c3noc(-c4ccc(OCCF)c(C(F)(F)F)c4)n3)cc2)CC1 [Compound 28d, 1-(4-(5-(4-(2-Fluoroethoxy)-3-(trifluoromethyl)phenyl)-1,2,4-oxadiazol-3-yl)benzyl)piperidine-4-carboxylic Acid]

EC50 (S1P1 [2]): 4.9 nM
Molecule: COc1cccc(-c2ccc(-c3nc4cc(N5CCC(C(=O)O)CC5)ccc4o3)cc2C(F)(F)F)c1 [Compound 18e, 1-(2-(3′-Methoxy-2-(trifluoromethyl)-[1,1′-biphenyl]-4-yl)benzo-[d]oxazol-5-yl)piperidine-4-carboxylic Acid]

EC50 (S1P1 [2]): 3.04 nM
Molecule: O=C(O)C1CCN(c2ccc3oc(-c4ccc(-c5ccccc5OCCF)c(C(F)(F)F)c4)nc3c2)CC1 [Compound 18b, 1-(2-(2′-(2-Fluoroethoxy)-2-(trifluoromethyl)-[1,1′-biphenyl]-4-yl)benzo[d]oxazol-5-yl)piperidine-4-carboxylic Acid]

decrease in S1P1 binding affinity relative to 28c (S1P1 [1]): over 100 fold
Molecule: FCCOc1ccc(-c2nc(-c3ccc(CNCc4nnn[nH]4)cc3)no2)cc1C(F)(F)F [Compound 28e, N-((1H-Tetrazol-5-yl)methyl)-1-(4-(5-(4-(2-fluoroethoxy)-3-(trifluoromethyl)phenyl)-1,2,4-oxadiazol-3-yl)phenyl)methanamine]

Molecule: [15OH2] [[^15O]water]
liver uptake (TAC) in LPS-treated mice compared to sham mice [3]: no difference; also recorded: no significant change

IC50 (recombinant human S1P2): > 1000 nM
IC50 (recombinant human S1P3): > 1000 nM
Molecule: O=C(O)C1CN(Cc2ccc(-c3noc(-c4ccc(OCCF)cc4)n3)cc2)C1 [Compound 28b, 1-(4-(5-(4-(2-Fluoroethoxy)phenyl)-1,2,4-oxadiazol-3-yl)benzyl)-azetidine-3-carboxylic Acid]

EC50 (S1P1 [2]): 0.76 nM
Molecule: O=C(O)C1CCN(c2ccc3oc(-c4ccc(-c5ccc(F)cc5)c(C(F)(F)F)c4)nc3c2)CC1 [Compound 18a, 1-(2-(4′-Fluoro-2-(trifluoromethyl)-[1,1′-biphenyl]-4-yl)benzo[d]-oxazol-5-yl)piperidine-4-carboxylic Acid]

IC50 (S1P1 [1]): 498 ± 335 nM
EC50 (S1P1 [2]): 4.47 nM
Molecule: O=C(O)C1CCN(c2ccc3oc(-c4ccc(-c5ccc(C(F)(F)F)cc5)c(C(F)(F)F)c4)nc3c2)CC1 [Compound 18d, 1-(2-(2,4′-Bis(trifluoromethyl)-[1,1′-biphenyl]-4-yl)benzo[d]-oxazol-5-yl)piperidine-4-carboxylic Acid]

IC50 (S1P1 [1]): 334 ± 59 nM
EC50 (S1P1 [2]): 2.99 nM
Molecule: O=C(O)c1ccc(-c2ccc3oc(-c4ccc(-c5ccc(F)nc5)c(C(F)(F)F)c4)nc3c2)s1 [Compound 16, 5-(2-(4-(6-Fluoropyridin-3-yl)-3-(trifluoromethyl)phenyl)benzo-[d]oxazol-5-yl)thiophene-2-carboxylic Acid]

IC50 (recombinant human S1P2): > 1000 nM
Molecule: CCOc1ccc(-c2nc(-c3ccc(CN4CC(C(=O)O)C4)cc3)no2)cc1 [Compound 28a, 1-(4-(5-(4-Ethoxyphenyl)-1,2,4-oxadiazol-3-yl)benzyl)azetidine-3-carboxylic Acid]

EC50 (S1P1 [2]): 11.1 nM
Molecule: O=C(O)C1CCN(c2ccc3oc(-c4ccc(-c5ccc(OCCF)cc5)c(C(F)(F)F)c4)nc3c2)CC1 [Compound 18c, 1-(2-(4′-(2-Fluoroethoxy)-2-(trifluoromethyl)-[1,1′-biphenyl]-4-yl)benzo[d]oxazol-5-yl)piperidine-4-carboxylic Acid]

Molecule: [^99mTc]-N-(3-bromo-2,4,6-trimethyacetanilide) iminodiacetic acid [[^99mTc]mebrofenin]
liver uptake in LPS-treated mice compared with sham mice ([4]; 30 min postinjection): increased
liver uptake in LPS-treated mice compared with sham mice ([4]; 60 min postinjection): absence of a significant difference; also recorded: no significant difference

IC50 (S1P1 [1]): > 100 nM
Molecule: COc1ccc(-c2nc(-c3ccc(CN4CC(C(=O)O)C4)cc3)no2)cc1C(F)(F)F [Compound 28f, 1-(4-(5-(4-Methoxy-3-(trifluoromethyl)phenyl)-1,2,4-oxadiazol-3-yl)benzyl)azetidine-3-carboxylic Acid]

IC50 (S1P1 [1]): 76.4 ± 21.6 nM
Molecule: O=C(O)C1CN(Cc2ccc3oc(-c4ccc(OCCF)c(C(F)(F)F)c4)nc3c2)C1 [Compound 15b, 1-((2-(4-(2-Fluoroethoxy)-3-(trifluoromethyl)phenyl)benzo[d]-oxazol-5-yl)methyl)azetidine-3-carboxylic Acid]

IC50 (recombinant human S1P2): > 1000 nM
IC50 (recombinant human S1P3): > 1000 nM
Molecule: O=C(O)C1CN(Cc2ccc(-c3noc(-c4ccc(OCCF)c(C(F)(F)F)c4)n3)cc2)C1 [Compound 28c, 1-(4-(5-(4-(2-Fluoroethoxy)-3-(trifluoromethyl)phenyl)-1,2,4-oxadiazol-3-yl)benzyl)azetidine-3-carboxylic Acid]
